# Results reported in ChEMBL document CHEMBL1140925, “Nuclear factor-kappaB mediated inhibition of cytokine production by imidazoline scaffolds” (J Med Chem, 2009).
# Activity calls are given as the source filed them. The calls are words filed in the database; no cut-off is given here.
# Experiments:
# Blood [1] = experiment: Antiinflammatory activity in human whole blood assessed as inhibition of IL-1-beta-induced TNFalpha production preincubated 2 hrs before addition of IL1-beta measured after 18 hrs by ELISA; format: functional, tissue-based
# Summary of the method: (§1)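 Human blood from donors with white count in the normal range, diluted 1:10 in RPMI-1640 with 10% FBS, penicillin and streptomycin. Aliquots were preincubated with vehicle (0.1% DMSO final) or compound at 10, 3, 1, 0.3 or 0.1 µM final for 2 h at 37 °C, 5% CO2. IL-1β (200 U/mL) was then added for 18 h, and plasma was collected and frozen. Cytokine was measured by ELISA.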
# HeLa [2] = experiment: Induction of NF-kappaB-mediated transcription expressed in human HeLa cells at 20 uM by luciferase reporter gene assay; format: cell-based
# Summary of the method: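 Stably integrated NF-κB-luc HeLa cells, hygromycin-selected, were exposed to 20 µM imidazoline without TNF-α activation. Firefly luciferase was read after 8 h, and signal was normalized to the TNF-α activation control.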
# Blood [3] = experiment: Antiinflammatory activity in human whole blood assessed as inhibition of IL-1-beta-induced IL6 production preincubated 2 hrs before addition of IL1-beta measured after 18 hrs by ELISA; format: functional, tissue-based; summary of the method: as §1
# HeLa [4] = experiment: (§2) Inhibition of TNF-alpha-induced NF-kappaB-mediated transcription expressed in human HeLa cells preincubated for 30 mins before addition of TNFalpha measured after 8 hrs by luciferase reporter gene assay; format: cell-based
# Summary of the method: (§3)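 HeLa/NF-κB-luc cells (5.0 × 10⁵ cells/mL) were grown 24 h, then switched to serum-free DMEM. They were pretreated 30 min at 37 °C with 0.05–20 µM imidazoline (1% DMSO vehicle), then stimulated with 25 ng/mL TNF-α for 8 h. Steady-Glo luminescence was normalized to TNF-α activation, and EC50 was taken from a variable-slope sigmoidal fit. Values are the mean of two independent experiments.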
# [5] = as §2; format: cell-based; summary of the method: as §3
# HeLa [6] = experiment: Inhibition of TNF-alpha-induced NF-kappaB-mediated transcription expressed in human HeLa cells co-transfected with renilla luciferase-TK gene preincubated for 30 mins before TNFalpha challenge measured after 8 hrs by dual-glo luciferase reporter gene assay; format: cell-based
# Summary of the method: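 HeLa cells were transiently cotransfected (lipofectamine 2000, 5–6 h) with 6×κB pNF-κB-luc and the pRL-TK Renilla control, then grown 24 h. They were pretreated 30 min with 0.312–20 µM (1% DMSO vehicle), then stimulated with 25 ng/mL TNF-α for 8 h at 37 °C. Dual-Glo firefly signal was normalized to Renilla luminescence.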
Compound,Activity (Blood [1]),Activity (HeLa [2]),Activity (Blood [3]),Activity (HeLa [4]),logEC50 (HeLa [4]),EC50 [5],IC50 (Blood [1]),IC50 (Blood [3]),"IC50 (Blood [1]; Homo sapiens, Blood)","IC50 (Blood [3]; Homo sapiens, Blood)",logIC50 (Blood [1]),logIC50 (Blood [3]),logEC50 (HeLa [6])
c1ccc(Cn2c(-c3ccccc3)nc(-c3ccccc3)c2-c2ccccc2)cc1,Dose-dependent effect,inactive,Dose-dependent effect,Dose-dependent effect,1.44,27.7 µM,–,–,–,–,–,–,–
CCOC(=O)[C@]1(c2ccccc2)N=C(c2ccccc2)N(Cc2ccccc2)[C@@H]1c1ccccc1 [listing 1 of 2 here],–,–,–,–,–,1.6 µM,0.6 µM,0.2 µM,–,–,–,–,–
CCOC(=O)[C@@]1(c2ccccc2)N=C(c2ccccc2)N(Cc2ccccc2)[C@H]1c1ccccc1,Dose-dependent effect,inactive,Dose-dependent effect,Dose-dependent effect,0.469,2.9 µM,–,–,0.7 µM,0.583 µM,–,–,–
CCOC(=O)[C@]1(c2ccccc2)N=C(c2ccccc2)N(Cc2ccccc2)[C@@H]1c1ccccc1 [listing 2 of 2 here],Dose-dependent effect,inactive,Dose-dependent effect,Dose-dependent effect,0.209,–,–,–,–,–,–,–,–
OC[C@]1(c2ccccc2)N=C(c2ccccc2)N(Cc2ccccc2)[C@@H]1c1ccccc1 (racemic),–,inactive,Dose-dependent effect,Dose-dependent effect,–,> 20 µM,–,–,–,> 20 µM,1.29,–,–
O=C(OCc1ccccc1)[C@]1(c2ccccc2)N=C(c2ccccc2)N(Cc2ccccc2)[C@@H]1c1ccccc1 (racemic),Dose-dependent effect,inactive,Dose-dependent effect,Dose-dependent effect,0.54,3.5 µM,–,–,3.2 µM,–,0.51,0.77,–
NC(=O)[C@]1(c2ccccc2)N=C(c2ccccc2)N(Cc2ccccc2)[C@@H]1c1ccccc1 (racemic),–,inactive,Dose-dependent effect,Dose-dependent effect,1.55,26.2 µM,–,–,> 20 µM,11.9 µM,1.668,1.08,–
c1ccc(CN2C(c3ccccc3)=N[C@H](c3ccccc3)[C@H]2c2ccccc2)cc1 (racemic),Dose-dependent effect,inactive,Dose-dependent effect,Dose-dependent effect,0.66,4.59 µM,–,–,–,2.47 µM,0.39,–,–
c1ccc(CN2C(c3ccccc3)=N[C@@H](c3ccccc3)[C@H]2c2ccccc2)cc1 (racemic),Dose-dependent effect,inactive,Dose-dependent effect,Dose-dependent effect,1.04,11 µM,–,–,–,2.4 µM,0.38,–,–
COC(=O)[C@]1(c2ccccc2)N=C(c2ccccc2)N(Cc2ccccc2)[C@@H]1c1ccccc1 (racemic),Dose-dependent effect,inactive,Dose-dependent effect,Dose-dependent effect,0.87,7.47 µM,–,–,2.79 µM,–,0.4761,0.446,–
CCOC(=O)[C@]1(c2ccccc2)N=C(c2ccccc2)N(Cc2ccccc2)[C@@H]1c1ccccc1 (racemic),Dose-dependent effect,inactive,Dose-dependent effect,Dose-dependent effect,0.4,–,–,–,–,–,–,–,0.67
O=C(O)[C@]1(c2ccccc2)N=C(c2ccccc2)N(Cc2ccccc2)[C@@H]1c1ccccc1 (racemic; 1) [listing 1 of 2 here],–,–,–,–,–,0.95 µM,–,–,> 20 µM,> 20 µM,–,–,–
O=C(O)[C@]1(c2ccccc2)N=C(c2ccccc2)N(Cc2ccccc2)[C@@H]1c1ccccc1 (racemic; 1) [listing 2 of 2 here],Dose-dependent effect,inactive,Dose-dependent effect,Dose-dependent effect,–,–,–,–,–,–,–,–,–
O=C(O)[C@]1(c2ccccc2)N=C(c2ccccc2)N(Cc2ccccc2)[C@@H]1c1ccccc1 (racemic; 2),–,inactive,–,inactive,–,–,–,–,–,–,–,–,–
